Source: PubChem BioAssay
hERG protect: hERG rescue from dofetilide block, primary screen, cell-based, CHO-hERG, FluxOR thallium flux, dofetilide IC70. Voltage-gated inwardly rectifying potassium channel KCNH2 (Homo sapiens), Q12809. dofetilide IC70 present. activation (rescue from dofetilide block), less the hit threshold, % at 10 µM. hit rate 0.51% among 310,000;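 active = activation above the mean of controls blocked by dofetilide plus 5 SD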;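 also: thallium influx through hERG after potassium depolarization seen as dye fluorescence rise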
KCNK3 block: human KCNK3 channel inhibitors, primary screen, CHO cells, FluxOR thallium flux, B-score. FluxOR fluorescence; active compounds read low. hit rate 0.84% among 340,000. Potassium channel subfamily K member 3 (Homo sapiens), O14649. B-score at 10 µM;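 active = B-score under library mean minus 4 SD, starting fluorescence ratio at most library mean plus 5 SD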;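 also: more negative B-score means stronger inhibition of thallium flux through KCNK3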
KCNK9 block: KCNK9 potassium channel inhibitors, primary screen, HEK293 cells, thallium flux | Potassium channel subfamily K member 9 (Homo sapiens), Q9NPC2 | FluxOR thallium flux fluorescence; active compounds read low | B-score at 10 µM | hit rate 1.2% among 310,000 | AID 488922, 2010;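 active = ratio B-score over 3 SD below the library mean, with starting fluorescence within 5 SD of its mean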;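 also: negative B-score means less thallium flux so channel inhibition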
Target sequence (Q9NPC2 whole entry, looked up): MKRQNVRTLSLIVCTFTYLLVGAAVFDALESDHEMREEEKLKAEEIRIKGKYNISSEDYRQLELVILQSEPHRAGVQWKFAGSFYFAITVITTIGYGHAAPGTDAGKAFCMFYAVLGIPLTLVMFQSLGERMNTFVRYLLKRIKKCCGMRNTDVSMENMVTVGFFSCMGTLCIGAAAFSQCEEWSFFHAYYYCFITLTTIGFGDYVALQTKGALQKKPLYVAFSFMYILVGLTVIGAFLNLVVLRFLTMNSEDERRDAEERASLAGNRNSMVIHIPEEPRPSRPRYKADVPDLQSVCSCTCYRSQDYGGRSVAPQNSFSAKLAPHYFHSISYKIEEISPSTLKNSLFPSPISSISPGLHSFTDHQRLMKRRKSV
KCNQ1 block: inhibitors of human KCNQ1 channel, primary screen, cell-based, thallium flux, high-throughput | B-score at 10 µM | hit rate 1.3% among 310,000 | AID 2642, 2010 | Potassium voltage-gated channel subfamily KQT member 1 (Homo sapiens), P51787 | CHO-K1 KCNQ1, FluxOR thallium flux fluorescence; active compounds read high;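 active = compounds whose thallium flux B-score, printed positive for inhibition, exceeds three library SD while starting fluorescence stays within three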;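 also: channel opened by potassium depolarization with thallium stimulus after 20 min compound exposure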
KCNQ1 act: potentiators or activators of KCNQ1 channel, primary screen, cell-based, thallium flux, high-throughput; hit rate 0.35% among 310,000; CHO-K1 KCNQ1, thallium flux FluxOR fluorescence; active compounds read high; B-score at 10 µM; Potassium voltage-gated channel subfamily KQT member 1 (Homo sapiens), P51787;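 active = fluorescence ratio B-score, a plate-corrected score, at least three library SD, with initial intensity B-score within 5 SD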
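Doses: Single concentration per compound, DMSO matched to controls | Test system: KCNQ1-transfected CHO-K1 cells | Timing: 90 min dye loading and 20 min compound exposure, both at room temperature | Measured by: Kinetic FluxOR thallium fluorescence, 10-s 1-Hz baseline, 110-s post-stimulus read | Medium: Assay buffer with matched DMSO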
Cl transport mod: KCC2 cotransporter modulators, thallium flux, primary screen, cell-based, HEK293 KCC2, FluoZin-2 fluorescence, MLSMR; Solute carrier family 12 member 5 (Homo sapiens), Q9H2X9; KCC2 cells, thallium flux FluoZin-2 fluorescence; B-score of Tl+ flux slope (higher = more flux/activation; lower = inhibition) at 10 µM; hit rate 2.2% among 190,000; AID 1456, 2008;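 active = thallium flux slope and its plate-corrected score both differing from the plate sample mean at a set confidence after two filtering rounds, in either direction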;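 also: slope of fluorescence scaled to starting intensity during 10 to 20 s after thallium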
KCNK9 block conf: KCNK9 potassium channel inhibitors, confirmation, HEK293 cells, thallium flux, duplicate; shares compounds with KCNK9 block; FluxOR thallium flux fluorescence; inhibition, % at 10 µM; hit rate 43% among 4,900;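 active = thallium signal inhibited by more than 5 SD of the compound-free buffer control wells, on both duplicate plates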;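 also: 0% = assay buffer control wells without compound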
Kir2-1 spec: mouse Kir2.1 channel inhibition, confirmation, selectivity assay for KCNK9 modulator project, cell-based, HEK293, thallium flux | Kir2.1 cells, FluxOR thallium flux fluorescence | shares compounds with KCNK9 block | hit rate 4% among 4,900 | inhibition, % at 10 µM;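 active = thallium signal drop more than 5 SD beyond the mean of the no-compound control wells, seen in both duplicate plates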;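 also: signal is fluorescence rise after thallium addition divided by baseline fluorescence; plate controls were assay buffer only for no effect and full block by chlorpromazine control for full effect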
KCNK9 uninduced: thallium flux in non-induced HEK293 cells, confirmation, counter-screen for KCNK9 inhibitor project, cell-based, second counter screen, non-induced KCNK9-HEK293; shares compounds with KCNK9 block; FluxOR thallium flux; inhibition, % at 10 µM; hit rate 40% among 4,900;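 active = thallium signal drop beyond 5 SD of the untreated control mean, on both duplicate plates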;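 also: plate controls were buffer only IC0 wells for no effect and SID17386958 at its maximal inhibitory level for full effect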
* = called active by the depositor; i = inactive; . = no result shown. The list is not random: actives were taken first. Their share in the collection is about 4.1%.

SMILES	hERG protect	KCNK3 block	KCNK9 block	KCNQ1 block	KCNQ1 act	Cl transport mod	KCNK9 block conf	Kir2-1 spec	KCNK9 uninduced
Cc1c(C(=O)c2ccccc2)oc2ccc3ccccc3c12	-4	i	-11*	i	i	0.63	56%*	i	40%*
CCCCN(Cc1ccccc1)S(=O)(=O)c1cc(Br)cc2c1N(C(C)=O)C(C)C2 (centres undefined)	-16	i	-15*	i	i	.	i	i	54%*
CCc1ccc(NC(=S)N(CCN2CCCCC2)Cc2ccco2)cc1	-12	i	-8.8*	i	i	0.098	41%*	i	40%*
CC12CCC(=O)C=C1CCC1C2CCC2(C)C1CC1C3C(=O)N(Cc4ccccc4)C(=O)C3CC(=O)C12 (centres undefined)	.	i	.	.	.	.	.	.	.
Cc1ccc(C)c(-n2[nH]c3c4c(ccc3c2=O)C(=O)c2ccccc2C4=O)c1	-8	i	i	i	i	-0.047	.	.	.
CCOC(=O)c1[nH]cnc1C(=O)NC1CCN(C(=O)OC(C)(C)C)CC1	.	i	.	.	.	.	.	.	.
O=C(Nc1cn(-c2ccccc2)nc1-c1ccc(Cl)cc1)c1ccccc1	-14	i	-9.2*	i	i	0.38	50%*	i	42%*
CCc1ccc(N2CC(C)Cn3c2nc2c3c(=O)[nH]c(=O)n2C)cc1 (centres undefined)	1	i	i	i	i	.	.	.	.
COc1ccc(C(=O)C2CCCN(C(=O)c3cccc(Cl)c3F)C2)cc1OC (centres undefined)	-8	i	i	i	i	.	i	i	i
O=C(COC(=O)c1cccnc1Cl)Nc1cc(S(=O)(=O)N2CCCCCC2)ccc1Cl	.	i	.	.	.	.	.	.	.
CCCCN(CC)c1nc(N)c(C#N)c(CC#N)c1C#N	-7	i	-11*	i	i	-0.64	33%*	i	32%*
c1ccc(-c2nc(NCc3cccnc3)c3oc4ccccc4c3n2)cc1	7.9*	i	-10*	i	i	0.94	38%*	i	32%*
Cc1cc(OCc2cc(C(=O)N(C)CCOc3ccccc3)no2)cc(C)c1Cl	-6	i	i	i	i	.	i	i	i
CCOCCn1c(N2CCN(c3ccc(OC)cc3)CC2)nc2c1c(=O)n(C)c(=O)n2C	-4	i	i	i	i	-0.46	.	.	.
COC(=O)c1cc(C(=O)OCC(=O)c2ccc3c(c2)NC(=O)CO3)cc([N+](=O)[O-])c1	.	i	.	.	.	.	.	.	.
CC(C)C[C@H](NC(=O)c1nc[nH]c1C(=O)N1CCc2ccccc2C1)C(=O)OCc1ccccc1	-8	i	i	i	i	-0.9	.	.	.
COc1ccc(CC(=O)NNS(=O)(=O)c2ccc([N+](=O)[O-])cc2)cc1OC	-9	i	i	i	i	.	.	.	.
Cc1cc(C)n(-c2nc3ccccc3c(=O)n2OCc2ccc(F)cc2)n1	-10	i	i	i	i	-0.83	.	.	.
CC(Oc1ccc(Cl)cc1)C(=O)Nc1ccc(S(=O)(=O)N2CCOCC2)cc1 (centres undefined)	-7	i	i	i	i	.	.	.	.
COc1ccc(NC(=O)CSc2nc3ccccc3nc2N2CCCC2)cc1	-5	i	i	i	i	.	i	i	i
O=C(O)c1ccc(-c2nc(-c3ccc(Cl)c(Cl)c3)cs2)cc1	-2	i	i	i	i	-2.3	i	i	i
Clc1ccc2nncn2n1	-7	i	i	i	i	1.8	.	.	.
CC(=O)OCCNc1cc(SC(C)C)c2nonc2c1[N+](=O)[O-]	-2	i	i	i	i	-0.28	.	.	.
COC(=O)c1cc2occc2n1Cc1nc(-c2cccc(Cl)c2)oc1C	-9	i	-9.3*	i	i	0.89	i	i	24%*
Cn1cccc1/C=N/NC(=O)c1sc2ccccc2c1Cl	-17	i	i	i	i	1.9	.	.	.
SMILES	hERG protect	KCNK3 block	KCNK9 block	KCNQ1 block	KCNQ1 act	Cl transport mod	KCNK9 block conf	Kir2-1 spec	KCNK9 uninduced
CC1=C(SCc2ccccc2)C(=O)c2ccccc2C1=O	.	i	.	.	.	.	.	.	.
Cc1cc(NC(=O)CN(C)CCOc2ccccc2)ccc1Br	-19	i	i	i	i	-0.59	.	.	.
c1ccc(Cc2nnc(N3CCOCC3)c3ccccc23)cc1	-5	i	i	i	i	-0.46	.	.	.
CC(C)N(Cc1ccccc1)C(=O)COc1ccccc1	-1	i	i	i	i	.	.	.	.
Oc1oc(-c2ccccc2)nc1C=Nc1cccc2ccccc12	0	i	-9.9*	i	i	-0.7	i	i	45%*
CCCC[C@H]1COCCS(=O)(=O)N1Cc1ccc(Br)cc1	-6	i	-8.3*	i	i	.	37%*	i	42%*
CC(=O)c1ccc(S(=O)(=O)N2CCN(CC(=O)Nc3ccccc3C(=O)NC3CC3)CC2)cc1	.	i	.	.	.	.	.	.	.
CCCOc1ccccc1N/C(=N/c1nc(C)cc(C)n1)NC(=O)COc1ccc(OC)cc1	-15	i	-27*	10*	i	.	77%*	i	41%*
O=C(CN(c1cccc(C(F)(F)F)c1)S(=O)(=O)c1ccc(Cl)c([N+](=O)[O-])c1)NCc1ccccc1Cl	-8	i	-8.3*	i	i	-0.043	42%*	i	36%*
O=C(C=C(O)c1ccc(Cl)cc1)C(=O)NNC(=O)C(O)(c1ccccc1)c1ccccc1	.	i	.	.	.	.	.	.	.
